NadD inh: NadD (S. aureus) enzyme inhibition; actives 0.78% (n = 360,000); inhibition, % at 20 µM; purified NadD enzyme, colorimetric absorbance read-out; in the data active = inhibition above about 26%
ASAP1 inh: inhibitors of human ASAP1 ArfGAP activity. Q9ULH1. ASAP1-stimulated ARF1 GTP hydrolysis, GDP FP detection. inhibition, % at 16.5 µM. actives 0.19% (n = 360,000); in the data active = inhibition above about 25%;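 also: 0% = vehicle with enzyme and substrate and 100% = no enzyme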
Target sequence (Q9ULH1 325-724 limits assumed): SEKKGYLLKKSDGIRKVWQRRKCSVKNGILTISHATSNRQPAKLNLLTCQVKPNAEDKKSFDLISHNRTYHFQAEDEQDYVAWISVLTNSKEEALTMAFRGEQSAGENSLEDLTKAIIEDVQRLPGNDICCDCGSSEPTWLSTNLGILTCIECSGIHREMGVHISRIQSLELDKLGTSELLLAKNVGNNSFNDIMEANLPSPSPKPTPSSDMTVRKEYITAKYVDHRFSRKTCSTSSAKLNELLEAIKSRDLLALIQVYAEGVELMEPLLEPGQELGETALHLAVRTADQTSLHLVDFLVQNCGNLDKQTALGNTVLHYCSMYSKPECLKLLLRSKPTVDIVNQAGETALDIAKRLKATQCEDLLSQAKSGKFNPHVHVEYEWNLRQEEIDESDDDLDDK
ARFGAP1 inh: inhibitors of rat ARFGAP1; Arfgap1-stimulated ARF1 GTP hydrolysis, GDP FP detection; actives 0.26% (n = 360,000); AID 651572; Q62848; inhibition, % at 16.5 µM;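 active = inhibition above a per-plate limit, mean inhibition of low control wells plus 3 SD, cut at about 25% in these data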;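 also: 0% = DMSO wells with enzyme and 100% = wells lacking Arfgap1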
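Material: rat Arfgap1 catalytic domain, aa 1-136; also added: human ARF1(Δ1-17)-GTP substrate; compound dosing: one concentration, 16.5 µM, DMSO 1.26%; incubation: GTP hydrolysis reaction 2 h at 25 °C; measured by: Tracer-displacement fluorescence polarization with EDTA stop, 620/688 nm; evaluation: % inhibition from polarization; repeats: one replicate per compound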
rCAG binder: molecules binding r(CAG) RNA repeats. AID 651821. actives 1.3% (n = 370,000). r(CAG) RNA repeat, TO-PRO-1 dye displacement fluorescence. inhibition, % at 3 µM;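 active = inhibition above the plate cutoff, the mean of all test compounds on that plate plus 3 SD, cut at about 35% in these data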;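 also: 0% = DMSO alone and 100% = 100 µM mitoxantrone as full dye displacement; higher means more dye released from RNA so lower well fluorescence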
rCAG bind conf: r(CAG) RNA repeat binding, confirmation; TO-PRO-1 dye displacement fluorescence; inhibition, % at 3 µM; shares compounds with rCAG binder; AID 652065; actives 70% (n = 4,300);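 active = inhibition above a per-plate cutoff, the mean inhibition of sample wells plus 3 SD, cut at about 35% in these data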;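 also: loss of TO-PRO-1 fluorescence as compound displaces dye from 1x1 AA loop RNA; 0% = DMSO only wells and 100% = 100 µM mitoxantrone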
DNA CAG counter: DNA CAG dye complex inhibition counter-screen; inhibition, % at 3 µM; AID 652068; shares compounds with rCAG binder; d(CAG) DNA oligo TO-PRO-1 dye displacement, fluorescence; actives 94% (n = 4,300);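 active = inhibition above its plate's cutoff, the mean test-well inhibition plus 3 SD, cut at about 4.8% in these data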;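 also: 0% = DNA dye mix with DMSO and 100% = 100 µM mitoxantrone; hits displace the dye from DNA and so lower well fluorescence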
Active calls of the source: *. Sampled rows, rich in hits. Any-hit rate of the full collection: about 2.2%.

`CCC(C)N(C(=O)CN1C(=O)C2CCCCN2C(=O)c2ccccc21)C(C)CC` (stereo not drawn) gave rCAG binder -1.
COc1ccccc1N1C(=O)[C@@H]2[C@H](C1=O)[C@H](C(=O)c1ccc(OC(C)=O)cc1)N1N=CC=C[C@@H]21 was read as ASAP1 inh 6, ARFGAP1 inh -1 and rCAG binder 18.
For O=C(O)c1ccc(N/N=C/c2ccc(-c3cccc(Cl)c3)o2)cc1 the results were NadD inh 0, ASAP1 inh 0, ARFGAP1 inh -10, rCAG binder 63*, rCAG bind conf 50* and DNA CAG counter 16*.
O=C(COC(=O)c1ccc(Sc2ncn[nH]2)c([N+](=O)[O-])c1)Nc1ccc(Cl)c(Cl)c1 was read as rCAG binder 64*, rCAG bind conf 46* and DNA CAG counter 14*.
For Cc1cc(/C=N/NC(=O)c2ccc(CN3CCOCC3)cc2)c(C)n1-c1ccccc1 the results were NadD inh 5, ASAP1 inh -7, ARFGAP1 inh 2 and rCAG binder -2.
O=C(O)c1cccc(NC(=S)NC(=O)c2cccc(OCc3ccccc3)c2)c1 was read as NadD inh 2, ASAP1 inh 11, ARFGAP1 inh -2, rCAG binder 61*, rCAG bind conf 64* and DNA CAG counter 26*.
Screening Cc1ccc(S(=O)(=O)Nc2nc(-c3ccccc3)cs2)cc1 returned NadD inh -1, ASAP1 inh 6, ARFGAP1 inh -3, rCAG binder 40*, rCAG bind conf 26 and DNA CAG counter 6.1*.
For Cc1ccccc1C(=O)N[C@@H](Cc1cccnc1)C(=O)N1CCC[C@H]1C(=O)NC1CCCC1 the results were ASAP1 inh -2, ARFGAP1 inh 14 and rCAG binder 1.
For NNC(=O)c1cc(NS(=O)(=O)c2cccs2)cc(NS(=O)(=O)c2cccs2)c1 the results were NadD inh 7, ASAP1 inh -6, ARFGAP1 inh -2, rCAG binder 42*, rCAG bind conf 9 and DNA CAG counter 4.7*.
Screening CCOC(=O)[C@]12CCCCC/C=C\1N(CCc1ccc(Cl)cc1)C(=O)[C@H]2CC(=O)N1CCCC1 returned rCAG binder -1.
Screening CC(C)C[C@@H](CN1CCC[C@@H]1CN1C(=S)NC[C@@H]1Cc1ccccc1)N1C[C@H](Cc2ccc(O)cc2)N(CC2CCCCCC2)C1=S returned NadD inh 22, ASAP1 inh 0, ARFGAP1 inh 2 and rCAG binder 9.
Screening C=CCN1C(=O)C(CC(=O)O)SC1=Nc1ccc(N=Nc2ccccc2)cc1 (stereo not drawn) returned NadD inh 1, ASAP1 inh 10, ARFGAP1 inh 2, rCAG binder 55*, rCAG bind conf 37* and DNA CAG counter 8.8*.
`CCN(Cc1ccccc1)S(=O)(=O)c1cc(C(=O)NC2CCCCCC2)ccc1OC` gave NadD inh -4, ASAP1 inh -4, ARFGAP1 inh 5 and rCAG binder 0.
`O=C(O)c1ccc(Nc2nc3ccccc3nc2NS(=O)(=O)c2ccc(F)cc2)cc1` gave NadD inh 6, ASAP1 inh 0, ARFGAP1 inh -8, rCAG binder 41*, rCAG bind conf 53* and DNA CAG counter 21*.
For O=C(NCc1ccccc1)c1ccc2c(=O)n(CC3CCCO3)c(=S)[nH]c2c1 (stereo not drawn) the results were NadD inh 1, ASAP1 inh -21, ARFGAP1 inh 4 and rCAG binder -2.
Screening Cc1ccccc1N/N=C/c1sc(=O)n(Cc2cccc(C(=O)O)c2)c1Cl returned NadD inh 5, ASAP1 inh 2, ARFGAP1 inh 17, rCAG binder 69*, rCAG bind conf 78* and DNA CAG counter 40*.
For COC(=O)C1=C(C)N(C)C(=NCc2ccccc2)NC1CCc1ccccc1 (stereo not drawn) the results were ASAP1 inh 9, ARFGAP1 inh 6 and rCAG binder 9.
Screening Cc1ccsc1/C=N/n1c(-c2cc(-c3ccccc3)n[nH]2)n[nH]c1=S returned NadD inh 15, ASAP1 inh -15, ARFGAP1 inh 2 and rCAG binder 29.
Screening COc1ccc(/C=N/NC(=O)c2cc(-c3ccccc3OC)nc3ccccc23)cc1COC(C)=O returned NadD inh 9, ASAP1 inh 5, ARFGAP1 inh 6 and rCAG binder 11.
For Nc1[nH]c(C(=O)c2ccc(Br)cc2)c(-c2ccccc2Br)c1C(=O)NCCc1c[nH]c2ccccc12 the results were ASAP1 inh 15, ARFGAP1 inh 19 and rCAG binder 11.

Compound activity: PubChem BioAssay, several laboratories
